Screening data as filed in PubChem BioAssay.
TRPC4 act = activators of mouse TRPC4 channel, primary screen, Fluo4 calcium, HEK293 TRPC4beta/mu-opioid cells. AID 2237, 2010. Fluo4 calcium fluorescence; active compounds read high. B-score at 10 µM. Short transient receptor potential channel 4 (Mus musculus), Q9QUQ5. actives 0.49% (n = 310,000);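 active = B-score above 5 SD of library B-scores, and initial fluorescence ratio not above library mean plus 5 SD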;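 note: positive B-score marks a calcium rise read as TRPC4 activation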
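Material: TRPC4beta and mu-opioid receptor HEK293 stable cells | Incubation: 45 min room-temperature Fluo4 loading, 110 s read | Detection: Kinetic Fluo4 calcium fluorescence | Measure: Integrated baseline-normalised fluorescence ratio, converted to per-well B score | Benchmarks: Low control buffer alone, high control maximal DAMGO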
TRPC4 inh = inhibitors of mouse TRPC4 channel, primary screen, Fluo4 calcium, HEK293 TRPC4beta/mu-opioid cells. DAMGO-evoked Fluo4 calcium flux; active compounds read low. B-score at 10 µM. Short transient receptor potential channel 4 (Mus musculus), Q9QUQ5. actives 0.39% (n = 300,000);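 active = B-score over 3 SD under the library average, no early fluorescence shift, positive overall ratio signal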
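Test system – stable TRPC4beta/mu-opioid receptor HEK293 cells · Probe or stimulus – DAMGO, a submaximal dose followed by a maximal one · Dosing – one concentration per compound · Signal – Fluo4 calcium fluorescence by kinetic imaging, 5 s 1 Hz baseline · Evaluation – per-well B score of integrated baseline-normalized Fluo4 ratio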
TRPC4 PAM = positive allosteric modulators of TRPC4, primary screen, cell-based, mouse TRPC4beta, HEK293 mu-opioid, Fluo-4 calcium; Short transient receptor potential channel 4 (Mus musculus), Q9QUQ5; DAMGO EC20, Fluo-4 Ca2+ flux; active compounds read high; B-score at 10 µM; actives 0.42% (n = 310,000);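 active = B-score of calcium response area above 5 SD of library B-scores, with initial fluorescence ratio within 5 SD of library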;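 note: B-score of integrated fluorescence ratio over time as area under calcium response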
TRPC6 activator = mouse TRPC6 channel activators, primary screen, cell-based, HEK293, membrane potential dye; B-score at 10 µM; AID 2550, 2010; HEK293-TRPC6 membrane potential dye fluorescence; active compounds read high; Short transient receptor potential channel 6 (Mus musculus), Q61143; actives 0.13% (n = 310,000);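 active = B-score of the integrated fluorescence ratio above library mean plus 3 SD, and starting fluorescence ratio within library mean plus 5 SD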;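 note: higher score means more depolarization so channel activation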
Target sequence (Q61143 whole entry, looked up): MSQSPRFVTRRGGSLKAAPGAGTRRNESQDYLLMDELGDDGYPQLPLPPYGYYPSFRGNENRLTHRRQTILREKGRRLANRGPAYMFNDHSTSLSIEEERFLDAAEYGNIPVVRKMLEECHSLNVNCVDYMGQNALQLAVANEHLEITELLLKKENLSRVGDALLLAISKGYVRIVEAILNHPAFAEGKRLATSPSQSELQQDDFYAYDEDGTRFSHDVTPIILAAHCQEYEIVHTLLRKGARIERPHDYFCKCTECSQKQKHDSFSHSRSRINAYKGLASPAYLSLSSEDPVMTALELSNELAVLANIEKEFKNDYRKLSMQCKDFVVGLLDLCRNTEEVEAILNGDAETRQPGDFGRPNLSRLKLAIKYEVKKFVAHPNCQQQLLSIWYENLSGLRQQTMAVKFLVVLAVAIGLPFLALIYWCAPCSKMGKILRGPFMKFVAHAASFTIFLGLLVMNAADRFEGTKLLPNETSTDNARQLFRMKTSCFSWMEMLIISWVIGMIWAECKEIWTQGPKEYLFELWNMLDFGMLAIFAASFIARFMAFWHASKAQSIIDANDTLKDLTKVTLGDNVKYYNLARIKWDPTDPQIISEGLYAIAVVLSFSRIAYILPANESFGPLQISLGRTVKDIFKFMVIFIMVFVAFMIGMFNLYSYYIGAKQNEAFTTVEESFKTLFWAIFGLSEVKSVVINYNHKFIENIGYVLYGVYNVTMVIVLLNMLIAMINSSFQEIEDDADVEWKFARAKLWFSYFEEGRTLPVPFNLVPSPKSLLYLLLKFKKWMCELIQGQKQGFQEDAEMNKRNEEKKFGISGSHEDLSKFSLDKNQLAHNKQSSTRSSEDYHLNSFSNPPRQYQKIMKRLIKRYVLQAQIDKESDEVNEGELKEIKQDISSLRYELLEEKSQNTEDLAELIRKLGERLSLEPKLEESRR
TRPC6 inh = mouse TRPC6 channel inhibitors, primary screen, cell-based, HEK293, membrane potential dye. Short transient receptor potential channel 6 (Mus musculus), Q61143. ACh-evoked depolarization; active compounds read low. B-score at 10 µM. actives 1.1% (n = 310,000);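 active = B-score under library mean minus 3 SD, initial fluorescence not abnormally high, positive integrated signal ratio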;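 note: B-score derived from integrated fluorescence ratio over the kinetic read; more negative B-score means stronger inhibition of depolarization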
TRPC4 sel inh 2 = second selectivity test of TRPC6 inhibitors: effect on mouse TRPC4 | shares compounds with TRPC6 inh | HEK293 TRPC4/MOR, membrane potential dye fluorescence; channel activated by saturating DAMGO dose | inhibition, % at 10 µM | actives 42% (n = 920) | AID 2776;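 active = compounds whose fluorescence signal differed from control wells by over 3 SD, either direction, in both duplicate plates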
TRPC4 spec = mouse TRPC4 modulation by TRPC6 hits, confirmation, selectivity assay for TRPC6 inhibitor project, cell-based, HEK293 TRPC4/mu-opioid, membrane potential dye; AID 2777, 2010; membrane potential fluorescence; actives 61% (n = 920); activity change, negative = inhibition, % at 10 µM; shares compounds with TRPC6 inh;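 active = rise or fall in signal beyond 3 SD of buffer-only wells in both replicate plates, either sign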;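 note: integrated kinetic ratio of fluorescence range over baseline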
HEK293 MPD ctr 2-1 = nonspecific membrane potential effects, parental HEK293, confirmation, counter-screen for TRPC6 inhibitor project, cell-based, second counter screen; shares compounds with TRPC6 inh; parental HEK293 membrane potential dye fluorescence; maximal acetylcholine challenge after compound addition; signal change vs control, % at 10 µM; actives 31% (n = 920);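 active = membrane potential signal moving either way by over 3 SD of the maximum-effect control, in both duplicate plates, meaning non-specific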
HEK293 MPD ctr-1 = membrane potential modulation in parental HEK293, confirmation, counter-screen for TRPC6 inhibitor project, cell-based; shares compounds with TRPC6 inh; parental HEK293 membrane potential dye fluorescence; AID 2780, 2010; membrane potential signal change, % at 10 µM; actives 60% (n = 920);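 active = membrane potential signal shifting up or down by more than 3 SD of buffer-only wells, on both duplicate plates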
HEK293 MPD ctr-2 = parental HEK293 membrane potential modulation, confirmation, counter-screen for TRPC6 modulator project, cell-based; shares compounds with TRPC6 inh; membrane potential dye fluorescence; membrane potential signal change, % at 10 µM; actives 51% (n = 2,400);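 active = membrane potential signal moves up or down beyond 5 SD from buffer-only wells, on both duplicate plates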
HEK293 MPD ctr 2-2 = parental HEK293 nonspecific activity of TRPC6 modulators, second screen; shares compounds with TRPC6 inh; actives 14% (n = 2,400); membrane potential dye fluorescence; after compound, maximal acetylcholine stimulation; inhibition, % at 10 µM; AID 488926;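 active = membrane potential signal drops by more than 5 SD from the mean control signal, in both duplicate plates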;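 note: plate controls were acetylcholine ECmax control wells for no effect and buffer only wells for full effect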
TRPC4/MOR mod = TRPC4 modulation by TRPC6 hit compounds, confirmation, selectivity assay for TRPC6 modulator project, cell-based, HEK293 TRPC4/mu-opioid, membrane potential dye, mouse | shares compounds with TRPC6 inh | percent change from control (negative = decrease, positive = increase), % at 10 µM | AID 488927, 2010 | actives 69% (n = 2,400) | membrane potential fluorescence;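 active = membrane potential signal moved up or down beyond 5 SD of buffer control wells, in both duplicate plates, actives on both sides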;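 note: plate controls were assay buffer wells for no effect and DAMGO maximal-effect wells for full effect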
TRPC4/MOR inh 2 = mouse TRPC4 off-target activity of TRPC6 modulators, second screen | inhibition, % at 10 µM | AID 488928 | HEK293 TRPC4/mu-opioid, membrane potential dye fluorescence; stimulated with maximal-effect DAMGO | actives 55% (n = 2,400) | shares compounds with TRPC6 inh;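 active = drop in membrane potential signal beyond 5 SD of the control wells in both duplicate plates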;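 note: TRPC4 counter screen for TRPC6 hits run under conditions tuned for TRPC6 not TRPC4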
TRPC6 inh conf = mouse TRPC6 channel inhibitors, confirmation, HEK293 cells, membrane potential dye, duplicate. ACh-evoked depolarization. AID 488960, 2010. shares compounds with TRPC6 inh. actives 43% (n = 3,300). inhibition, % at 10 µM;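 active = fluorescence ratio falls more than 5 SD below the full-stimulation control mean, in both duplicate runs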;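 note: integrated fluorescence ratio of peak minus minimum over baseline after agonist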
TRPC6 act confirm = mouse TRPC6 channel activators, confirmation, HEK293 cells, membrane potential dye, duplicate; shares compounds with TRPC6 inh; HEK293-TRPC6 membrane potential dye fluorescence, FDSS; activation, % at 10 µM; actives 11% (n = 2,800);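 active = ratio signal rise beyond 5 SD above unstimulated control wells' mean, seen in both duplicate runs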;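 note: plate controls were buffer EC0 wells for no effect and acetylcholine ECmax response for full effect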
* hit, by the source's call; i = inactive; · = no result given. Most compounds without a hit are left out; they make up all but 2.3% or so of the library.

SMILES	TRPC4 act	TRPC4 inh	TRPC4 PAM	TRPC6 activator	TRPC6 inh	HEK293 MPD ctr-2	HEK293 MPD ctr 2-2	TRPC4/MOR mod	TRPC4/MOR inh 2	TRPC6 inh conf	TRPC6 act confirm	others
CN(CCO)c1cc(NCCCN2CCC(Cc3ccccc3)CC2)c2nonc2c1[N+](=O)[O-]	i	i	i	i	i	·	·	·	·	·	·
COCCN(CCOC)C(=O)COC(=O)c1ccc(Cl)c(S(=O)(=O)N(C)c2ccccc2)c1	i	i	i	i	i	·	·	·	·	·	·
CCN(CC)CCOC(c1ccccc1)c1ccc(C)cc1 (stereo not drawn)	i	i	i	i	i	·	·	·	·	·	·
CCn1cnc2c(oc3ccccc32)c1=O	i	i	i	i	i	·	·	·	·	·	·
CC1CCN(CCCNc2cc(NCCO)c([N+](=O)[O-])c3nonc23)CC1	i	i	i	i	-7.2*	·	·	·	·	56.8%*	i	TRPC4 sel inh 2=i;TRPC4 spec=-28.8%*;HEK293 MPD ctr 2-1=35.5%*;HEK293 MPD ctr-1=-454.0%*
CN(c1ccccc1)S(=O)(=O)c1cccc(C(=O)N2CCN(c3ccccn3)CC2)c1	i	i	i	11.9*	-7.22*	143.5%*	i	37.5%*	i	64.0%*	94.0%*
CCOC(=O)c1cnc2c(C(F)(F)F)cccc2c1NCCCN1CCOCC1	i	i	i	i	-7.15*	-185.0%*	i	-34.5%*	51.5%*	i	i
Cc1ccc(CNC(=O)c2cc3c(=O)n4ccccc4nc3n(Cc3ccco3)c2=N)cc1	i	i	i	i	i	·	·	·	·	·	·
Cc1ccc(S(=O)(=O)NC(=O)NCCCN2CCOCC2)cc1	i	i	i	i	i	·	·	·	·	·	·
CCCCNCCCOc1cccc(Cl)c1	i	i	i	i	i	·	·	·	·	·	·
Cc1ccc(Nc2nc(NCCO)c3ccccc3n2)cc1C	i	i	i	i	-6.54*	i	77.0%*	-16.5%*	86.0%*	79.0%*	i
OCCCn1c(-c2ccccc2)csc1=Nc1ccccc1	i	i	i	i	-5.76*	382.0%*	141.0%*	76.5%*	i	126.0%*	·
COC(=O)c1[nH]c2ccccc2c1NC(=O)CN1CCN(C/C=C/c2ccccc2)CC1	i	i	i	i	-7.84*	·	·	·	·	79.4%*	i	TRPC4 sel inh 2=30.5%*;TRPC4 spec=-16.0%*;HEK293 MPD ctr 2-1=i;HEK293 MPD ctr-1=-176.0%*
C/C(=N\Nc1ncnc2sc(C)c(C)c12)c1ccccn1	i	i	15*	17.3*	i	315.5%*	i	49.5%*	i	i	75.0%*
CCOC(=O)CN(C(=O)c1ccccc1[N+](=O)[O-])C(C)(C)C	i	i	i	i	i	·	·	·	·	·	·
O=C(C1COc2ccccc2O1)N1CCN(c2ccccc2Cl)CC1 (stereo not drawn)	i	i	i	i	i	·	·	·	·	·	·
Cn1c(=O)[nH]c(=O)c2c1nc(N1CCCCCC1)n2CCN1CCCCCC1	i	i	i	i	-6.62*	·	·	·	·	i	i	TRPC4 sel inh 2=54.0%*;TRPC4 spec=-10.7%*;HEK293 MPD ctr 2-1=i;HEK293 MPD ctr-1=-217.5%*
Cn1c(=O)c2c(nc(CN3CCc4ccccc4C3)n2Cc2ccccc2)n(C)c1=O	i	i	46*	i	-5.65*	i	i	109.0%*	68.5%*	i	·
Cc1ccc(-c2nc(C)sc2CC(=O)OCC(=O)Nc2ccc(F)c(Cl)c2)cc1	i	i	i	i	i	·	·	·	·	·	·
COCc1cc(C(C)=O)ccc1OCC(=O)Nc1ccc(NC(C)=O)cc1	i	i	i	i	i	·	·	·	·	·	·
COC(=O)c1ccc(C)c(NS(=O)(=O)c2cn(C)nc2C)c1	i	i	i	i	i	·	·	·	·	·	·
CCCn1c(=N)c(C(=O)NC2CCCC2)cc2c(=O)n3cccc(C)c3nc21	i	i	i	i	-6.84*	·	·	·	·	78.1%*	i	TRPC4 sel inh 2=62.5%*;TRPC4 spec=-14.0%*;HEK293 MPD ctr 2-1=-32.5%*;HEK293 MPD ctr-1=-170.5%*
CN(C)c1ccc(-c2nc3cnccn3c2Nc2ccc3c(c2)OCCO3)cc1	i	i	i	i	-5.33*	i	i	-11.0%*	62.5%*	i	i
